# Test results published in ChEMBL document CHEMBL1629506, “Design, synthesis and structure-activity relationship study of novel pyrazole-based heterocycles as potential antitumor agents” (Eur J Med Chem, 2010).
# Tested on: Rattus norvegicus
# Experiment: Antiestrogenic activity in Sprague-Dawley rat assessed as reduction in estradiol induced uterine weight upto 0.06 ug, po after 8 days
# Format: functional
# Parameters: scale not given: the % may be the effect or the level left
# Details: not given
# Procedure, shortened: (§1)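 Immature ovariectomized female Sprague-Dawley rats (~55 g), groups of 12. Estradiol 0.03–0.05 given s.c. daily for 7 days, with test compound or letrozole reference at various doses up to 0.06 per animal, given orally in 0.5% carboxymethylcellulose. Controls received estradiol alone. Uterine weights were taken on day 8 and group means expressed as % reduction versus estradiol-only controls. Potency was taken relative to letrozole.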
row,SMILES,Activity [%]
1,N#Cc1c(C(=O)c2cn(-c3ccccc3)nc2-c2ccccc2)nn(-c2ccccc2)c1-c1ccccc1,23.54
2,Cc1ccc(-n2cc(C(=O)c3nn(-c4ccccc4)c(-c4ccccc4)c3C#N)c(C(=O)c3nn(-c4ccccc4)c(-c4ccccc4)c3C#N)n2)cc1,32.43
3,N#Cc1c(-c2nnc(-c3nn(-c4ccccc4)c(-c4ccccc4)c3C#N)c3nn(-c4ccccc4)cc23)nn(-c2ccccc2)c1-c1ccccc1,34.87

# Tested on: Rattus norvegicus
# Experiment: Antiestrogenic activity in Sprague-Dawley rat assessed as reduction in estradiol induced uterine weight 0.06 ug, po after 8 days relative to letrozole
# Format: functional
# Details: not given
# Procedure, shortened: as §1
row,SMILES,potency ratio vs letrozole
1,N#Cc1c(C(=O)c2cn(-c3ccccc3)nc2-c2ccccc2)nn(-c2ccccc2)c1-c1ccccc1,1.08
2,Cc1ccc(-n2cc(C(=O)c3nn(-c4ccccc4)c(-c4ccccc4)c3C#N)c(C(=O)c3nn(-c4ccccc4)c(-c4ccccc4)c3C#N)n2)cc1,1.49
3,N#Cc1c(-c2nnc(-c3nn(-c4ccccc4)c(-c4ccccc4)c3C#N)c3nn(-c4ccccc4)cc23)nn(-c2ccccc2)c1-c1ccccc1,1.61

# Tested on: not listed separately
# Experiment: Acute toxicity in mouse after 24 hrs
# Format: organism-based
# Details: in vivo
# Procedure, shortened: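 Adult mice of both sexes, acclimatized 1 week (12 h light/dark, 21–23 °C), fasted 12 h before dosing. 30 mice in 6 groups of 5 each got a single oral gavage dose, at different dose levels, of a fine-powder aqueous suspension. LD50 was determined, with values as group means of five mice.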
row,SMILES,LD50 at 24 h [mg/kg]
1,N#Cc1c(C(=O)c2cn(-c3ccccc3)nc2-c2ccccc2)nn(-c2ccccc2)c1-c1ccccc1,122
2,Cc1ccc(-n2cc(C(=O)c3nn(-c4ccccc4)c(-c4ccccc4)c3C#N)c(C(=O)c3nn(-c4ccccc4)c(-c4ccccc4)c3C#N)n2)cc1,211
3,N#Cc1c(-c2nnc(-c3nn(-c4ccccc4)c(-c4ccccc4)c3C#N)c3nn(-c4ccccc4)cc23)nn(-c2ccccc2)c1-c1ccccc1,222

# Tested on: MDA-MB-231
# Experiment: Growth inhibition of human MDA-MB-231cells after 48 hrs by sulforhodamine B assay
# Format: functional
# Details: MDA-MB-231, 48 h
# Procedure, shortened: (§2)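 Cells were plated at 5000–40,000 cells/well, depending on doubling time, and preincubated 24 h at 37 °C in 5% CO2. Time-zero plates were TCA-fixed at drug addition. Compounds were dissolved in DMSO and tested at five concentrations (10-fold or ½-log dilutions) for 48 h. Cells were fixed with cold TCA, stained with 0.4% sulforhodamine B and read at 515 nm. GI50 was taken as the concentration giving 50% growth.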
row,SMILES,GI50 [µM]
1,N#Cc1c(-c2nnc(-c3ccccc3)c3nn(-c4ccc(Cl)cc4)cc23)nn(-c2ccccc2)c1-c1ccccc1,6.42
2,N#Cc1c(C(=O)c2cn(-c3ccccc3)nc2-c2ccccc2)nn(-c2ccccc2)c1-c1ccccc1,49.8
3,Cc1ccc(-n2cc(C(=O)c3nn(-c4ccccc4)c(-c4ccccc4)c3C#N)c(C(=O)c3nn(-c4ccccc4)c(-c4ccccc4)c3C#N)n2)cc1,> 100
4,N#Cc1c(-c2nnc(-c3nn(-c4ccccc4)c(-c4ccccc4)c3C#N)c3nn(-c4ccccc4)cc23)nn(-c2ccccc2)c1-c1ccccc1,52.4

# Tested on: MCF7
# Experiment: Growth inhibition of human MCF7 cells after 48 hrs by sulforhodamine B assay
# Format: functional
# Details: MCF7, 48 h
# Procedure, shortened: as §2
row,SMILES,GI50 [µM]
1,N#Cc1c(-c2nnc(-c3ccccc3)c3nn(-c4ccc(Cl)cc4)cc23)nn(-c2ccccc2)c1-c1ccccc1,43.8
2,N#Cc1c(C(=O)c2cn(-c3ccccc3)nc2-c2ccccc2)nn(-c2ccccc2)c1-c1ccccc1,33.3
3,Cc1ccc(-n2cc(C(=O)c3nn(-c4ccccc4)c(-c4ccccc4)c3C#N)c(C(=O)c3nn(-c4ccccc4)c(-c4ccccc4)c3C#N)n2)cc1,0.061
4,N#Cc1c(-c2nnc(-c3nn(-c4ccccc4)c(-c4ccccc4)c3C#N)c3nn(-c4ccccc4)cc23)nn(-c2ccccc2)c1-c1ccccc1,17.8

# Tested on: T47D
# Experiment: Growth inhibition of human T47D cells after 48 hrs by sulforhodamine B assay
# Format: functional
# Details: not given
# Procedure, shortened: as §2
row,SMILES,GI50 [µM]
1,N#Cc1c(-c2nnc(-c3ccccc3)c3nn(-c4ccc(Cl)cc4)cc23)nn(-c2ccccc2)c1-c1ccccc1,38
2,N#Cc1c(C(=O)c2cn(-c3ccccc3)nc2-c2ccccc2)nn(-c2ccccc2)c1-c1ccccc1,28
3,Cc1ccc(-n2cc(C(=O)c3nn(-c4ccccc4)c(-c4ccccc4)c3C#N)c(C(=O)c3nn(-c4ccccc4)c(-c4ccccc4)c3C#N)n2)cc1,25.7
4,N#Cc1c(-c2nnc(-c3nn(-c4ccccc4)c(-c4ccccc4)c3C#N)c3nn(-c4ccccc4)cc23)nn(-c2ccccc2)c1-c1ccccc1,81

# Tested on: NCI/ADR-RES
# Experiment: Growth inhibition of human NCI/ADR-RES cells after 48 hrs by sulforhodamine B assay
# Format: functional
# Details: not given
# Procedure, shortened: as §2
row,SMILES,GI50 [µM]
1,N#Cc1c(-c2nnc(-c3ccccc3)c3nn(-c4ccc(Cl)cc4)cc23)nn(-c2ccccc2)c1-c1ccccc1,2.28
2,N#Cc1c(C(=O)c2cn(-c3ccccc3)nc2-c2ccccc2)nn(-c2ccccc2)c1-c1ccccc1,98
3,Cc1ccc(-n2cc(C(=O)c3nn(-c4ccccc4)c(-c4ccccc4)c3C#N)c(C(=O)c3nn(-c4ccccc4)c(-c4ccccc4)c3C#N)n2)cc1,> 100
4,N#Cc1c(-c2nnc(-c3nn(-c4ccccc4)c(-c4ccccc4)c3C#N)c3nn(-c4ccccc4)cc23)nn(-c2ccccc2)c1-c1ccccc1,24.5

# Tested on: not listed separately
# Experiment: Growth inhibition of human Hs 578T cells after 48 hrs by sulforhodamine B assay
# Format: functional
# Details: not given
# Procedure, shortened: as §2
row,SMILES,GI50 [µM]
1,N#Cc1c(-c2nnc(-c3ccccc3)c3nn(-c4ccc(Cl)cc4)cc23)nn(-c2ccccc2)c1-c1ccccc1,16.8
2,N#Cc1c(C(=O)c2cn(-c3ccccc3)nc2-c2ccccc2)nn(-c2ccccc2)c1-c1ccccc1,> 100
3,Cc1ccc(-n2cc(C(=O)c3nn(-c4ccccc4)c(-c4ccccc4)c3C#N)c(C(=O)c3nn(-c4ccccc4)c(-c4ccccc4)c3C#N)n2)cc1,37.4
4,N#Cc1c(-c2nnc(-c3nn(-c4ccccc4)c(-c4ccccc4)c3C#N)c3nn(-c4ccccc4)cc23)nn(-c2ccccc2)c1-c1ccccc1,94.4

# Tested on: MDA-MB-435
# Experiment: Growth inhibition of human MDA-MB-435 cells after 48 hrs by sulforhodamine B assay
# Format: functional
# Details: MDA-MB-435, 48 h
# Procedure, shortened: as §2
row,SMILES,GI50 [µM]
1,N#Cc1c(-c2nnc(-c3ccccc3)c3nn(-c4ccc(Cl)cc4)cc23)nn(-c2ccccc2)c1-c1ccccc1,23.8
2,N#Cc1c(C(=O)c2cn(-c3ccccc3)nc2-c2ccccc2)nn(-c2ccccc2)c1-c1ccccc1,61
3,Cc1ccc(-n2cc(C(=O)c3nn(-c4ccccc4)c(-c4ccccc4)c3C#N)c(C(=O)c3nn(-c4ccccc4)c(-c4ccccc4)c3C#N)n2)cc1,> 100
4,N#Cc1c(-c2nnc(-c3nn(-c4ccccc4)c(-c4ccccc4)c3C#N)c3nn(-c4ccccc4)cc23)nn(-c2ccccc2)c1-c1ccccc1,> 100

# Tested on: MDA-N
# Experiment: Growth inhibition of human MDA-N cells after 48 hrs by sulforhodamine B assay
# Format: functional
# Details: not given
# Procedure, shortened: as §2
row,SMILES,GI50 [µM]
1,N#Cc1c(-c2nnc(-c3ccccc3)c3nn(-c4ccc(Cl)cc4)cc23)nn(-c2ccccc2)c1-c1ccccc1,63.8
2,N#Cc1c(C(=O)c2cn(-c3ccccc3)nc2-c2ccccc2)nn(-c2ccccc2)c1-c1ccccc1,3.36
3,Cc1ccc(-n2cc(C(=O)c3nn(-c4ccccc4)c(-c4ccccc4)c3C#N)c(C(=O)c3nn(-c4ccccc4)c(-c4ccccc4)c3C#N)n2)cc1,26.8
4,N#Cc1c(-c2nnc(-c3nn(-c4ccccc4)c(-c4ccccc4)c3C#N)c3nn(-c4ccccc4)cc23)nn(-c2ccccc2)c1-c1ccccc1,> 100

# Tested on: BT-549
# Experiment: Growth inhibition of human BT549 cells after 48 hrs by sulforhodamine B assay
# Format: functional
# Details: BT-549, 48 h
# Procedure, shortened: as §2
row,SMILES,GI50 [µM]
1,N#Cc1c(-c2nnc(-c3ccccc3)c3nn(-c4ccc(Cl)cc4)cc23)nn(-c2ccccc2)c1-c1ccccc1,38.8
2,N#Cc1c(C(=O)c2cn(-c3ccccc3)nc2-c2ccccc2)nn(-c2ccccc2)c1-c1ccccc1,1.12
3,Cc1ccc(-n2cc(C(=O)c3nn(-c4ccccc4)c(-c4ccccc4)c3C#N)c(C(=O)c3nn(-c4ccccc4)c(-c4ccccc4)c3C#N)n2)cc1,2.47
4,N#Cc1c(-c2nnc(-c3nn(-c4ccccc4)c(-c4ccccc4)c3C#N)c3nn(-c4ccccc4)cc23)nn(-c2ccccc2)c1-c1ccccc1,11.8

# Tested on: IGROV-1
# Experiment: Growth inhibition of human IGROV1 cells after 48 hrs by sulforhodamine B assay
# Format: functional
# Details: IGROV-1, 48 h
# Procedure, shortened: as §2
row,SMILES,GI50 [µM]
1,N#Cc1c(-c2nnc(-c3ccccc3)c3nn(-c4ccc(Cl)cc4)cc23)nn(-c2ccccc2)c1-c1ccccc1,93.4
2,N#Cc1c(C(=O)c2cn(-c3ccccc3)nc2-c2ccccc2)nn(-c2ccccc2)c1-c1ccccc1,> 100
3,Cc1ccc(-n2cc(C(=O)c3nn(-c4ccccc4)c(-c4ccccc4)c3C#N)c(C(=O)c3nn(-c4ccccc4)c(-c4ccccc4)c3C#N)n2)cc1,0.022
4,N#Cc1c(-c2nnc(-c3nn(-c4ccccc4)c(-c4ccccc4)c3C#N)c3nn(-c4ccccc4)cc23)nn(-c2ccccc2)c1-c1ccccc1,13.3

# Tested on: OVCAR-3
# Experiment: Growth inhibition of human OVCAR3 cells after 48 hrs by sulforhodamine B assay
# Format: functional
# Details: OVCAR-3, 48 h
# Procedure, shortened: as §2
row,SMILES,GI50 [µM]
1,N#Cc1c(-c2nnc(-c3ccccc3)c3nn(-c4ccc(Cl)cc4)cc23)nn(-c2ccccc2)c1-c1ccccc1,> 100
2,N#Cc1c(C(=O)c2cn(-c3ccccc3)nc2-c2ccccc2)nn(-c2ccccc2)c1-c1ccccc1,4.94
3,Cc1ccc(-n2cc(C(=O)c3nn(-c4ccccc4)c(-c4ccccc4)c3C#N)c(C(=O)c3nn(-c4ccccc4)c(-c4ccccc4)c3C#N)n2)cc1,99.8
4,N#Cc1c(-c2nnc(-c3nn(-c4ccccc4)c(-c4ccccc4)c3C#N)c3nn(-c4ccccc4)cc23)nn(-c2ccccc2)c1-c1ccccc1,7.26

# Tested on: OVCAR-5
# Experiment: Growth inhibition of human OVCAR5 cells after 48 hrs by sulforhodamine B assay
# Format: functional
# Details: OVCAR-5, 48 h
# Procedure, shortened: as §2
row,SMILES,GI50 [µM]
1,N#Cc1c(-c2nnc(-c3ccccc3)c3nn(-c4ccc(Cl)cc4)cc23)nn(-c2ccccc2)c1-c1ccccc1,8.94
2,N#Cc1c(C(=O)c2cn(-c3ccccc3)nc2-c2ccccc2)nn(-c2ccccc2)c1-c1ccccc1,6.23
3,Cc1ccc(-n2cc(C(=O)c3nn(-c4ccccc4)c(-c4ccccc4)c3C#N)c(C(=O)c3nn(-c4ccccc4)c(-c4ccccc4)c3C#N)n2)cc1,36.8
4,N#Cc1c(-c2nnc(-c3nn(-c4ccccc4)c(-c4ccccc4)c3C#N)c3nn(-c4ccccc4)cc23)nn(-c2ccccc2)c1-c1ccccc1,9.12

# Tested on: OVCAR-8
# Experiment: Growth inhibition of human OVCAR8 cells after 48 hrs by sulforhodamine B assay
# Format: functional
# Details: OVCAR-8, 48 h
# Procedure, shortened: as §2
row,SMILES,GI50 [µM]
1,N#Cc1c(-c2nnc(-c3ccccc3)c3nn(-c4ccc(Cl)cc4)cc23)nn(-c2ccccc2)c1-c1ccccc1,9.23
2,N#Cc1c(C(=O)c2cn(-c3ccccc3)nc2-c2ccccc2)nn(-c2ccccc2)c1-c1ccccc1,9.83
3,Cc1ccc(-n2cc(C(=O)c3nn(-c4ccccc4)c(-c4ccccc4)c3C#N)c(C(=O)c3nn(-c4ccccc4)c(-c4ccccc4)c3C#N)n2)cc1,20.3
4,N#Cc1c(-c2nnc(-c3nn(-c4ccccc4)c(-c4ccccc4)c3C#N)c3nn(-c4ccccc4)cc23)nn(-c2ccccc2)c1-c1ccccc1,9.82

# Tested on: OVCAR-4
# Experiment: Growth inhibition of human OVCAR4 cells after 48 hrs by sulforhodamine B assay
# Format: functional
# Details: OVCAR-4, 48 h
# Procedure, shortened: as §2
row,SMILES,GI50 [µM]
1,N#Cc1c(-c2nnc(-c3ccccc3)c3nn(-c4ccc(Cl)cc4)cc23)nn(-c2ccccc2)c1-c1ccccc1,5.49
2,N#Cc1c(C(=O)c2cn(-c3ccccc3)nc2-c2ccccc2)nn(-c2ccccc2)c1-c1ccccc1,5.49
3,Cc1ccc(-n2cc(C(=O)c3nn(-c4ccccc4)c(-c4ccccc4)c3C#N)c(C(=O)c3nn(-c4ccccc4)c(-c4ccccc4)c3C#N)n2)cc1,30.4
4,N#Cc1c(-c2nnc(-c3nn(-c4ccccc4)c(-c4ccccc4)c3C#N)c3nn(-c4ccccc4)cc23)nn(-c2ccccc2)c1-c1ccccc1,7.46

# Tested on: SK-OV-3
# Experiment: Growth inhibition of human SKOV3 cells after 48 hrs by sulforhodamine B assay
# Format: functional
# Details: SK-OV-3, 48 h
# Procedure, shortened: as §2
row,SMILES,GI50 [µM]
1,N#Cc1c(-c2nnc(-c3ccccc3)c3nn(-c4ccc(Cl)cc4)cc23)nn(-c2ccccc2)c1-c1ccccc1,> 100
2,N#Cc1c(C(=O)c2cn(-c3ccccc3)nc2-c2ccccc2)nn(-c2ccccc2)c1-c1ccccc1,> 100
3,Cc1ccc(-n2cc(C(=O)c3nn(-c4ccccc4)c(-c4ccccc4)c3C#N)c(C(=O)c3nn(-c4ccccc4)c(-c4ccccc4)c3C#N)n2)cc1,38.8
4,N#Cc1c(-c2nnc(-c3nn(-c4ccccc4)c(-c4ccccc4)c3C#N)c3nn(-c4ccccc4)cc23)nn(-c2ccccc2)c1-c1ccccc1,5.72
